Data: ChEMBL document CHEMBL1141340, “Protein phosphatase inhibitors isolated from Spongia irregularis collected in Papua New Guinea” (J Nat Prod, 2007)
Activity calls are given as the source filed them. The calls are words filed in the database; no cut-off is given here.

Experiments:
[1] = Inhibition of calcineurin
[2] = Inhibition of PP1c
In short: (§1)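 Enzyme source was purified catalytic subunits of protein phosphatases PP-1 and PP-2A. Results are reported as IC50.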

[3] = Inhibition of PP2A; in short: as §1

IC50 [1] [µM]	Activity [1]	IC50 [2] [µM]	IC50 [3] [µM]	Structure (SMILES)
59	–	–	–	CC(C)CCN1CC=C(CCCC(CC[C@@]2(C)C3=CCCC(C)(C)[C@@H]3CC[C@H]2C)COS(=O)(=O)O)C1=O (stereo partly specified) [IREGULARASULFATE]
–	inactive	–	–	CC1=CCCC(C)(C)C1CC/C(C)=C/CCC(CO)CCCc1ccoc1 (stereo unspecified)
230	–	36	–	C[C@@H]1CC[C@@H]2C(=CCCC2(C)C)[C@]1(C)CCC(CCCc1ccoc1)COP(=O)(O)O (stereo partly specified)
66	–	71	130	CC1=CCCC(C)(C)C1CC/C(C)=C/CCC(CCCc1ccoc1)COS(=O)(=O)O (stereo unspecified) [HIPPOSULFATE C]
69	–	64	140	C[C@@H]1CC[C@@H]2C(=CCCC2(C)C)[C@]1(C)CCC(CCCc1ccoc1)COS(=O)(=O)O (stereo partly specified)
70	–	–	–	CC1=CCCC(C)(C)C1CC/C(C)=C/CCC(CCCc1ccoc1)COP(O)(O)=S (stereo unspecified)
